Assay outcomes from PubChem.
RAD52 anneal inh = blocks human RAD52 DNA annealing; inhibition, % at 18.7 µM; recombinant RAD52 DNA annealing, FRET fluorescence; 360,000 tested, 0.46% active;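 active = every replicate showing at least 50% inhibition; inconclusive = mean inhibition at least 50% but not in every replicate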
Target sequence (P43351 whole entry, looked up): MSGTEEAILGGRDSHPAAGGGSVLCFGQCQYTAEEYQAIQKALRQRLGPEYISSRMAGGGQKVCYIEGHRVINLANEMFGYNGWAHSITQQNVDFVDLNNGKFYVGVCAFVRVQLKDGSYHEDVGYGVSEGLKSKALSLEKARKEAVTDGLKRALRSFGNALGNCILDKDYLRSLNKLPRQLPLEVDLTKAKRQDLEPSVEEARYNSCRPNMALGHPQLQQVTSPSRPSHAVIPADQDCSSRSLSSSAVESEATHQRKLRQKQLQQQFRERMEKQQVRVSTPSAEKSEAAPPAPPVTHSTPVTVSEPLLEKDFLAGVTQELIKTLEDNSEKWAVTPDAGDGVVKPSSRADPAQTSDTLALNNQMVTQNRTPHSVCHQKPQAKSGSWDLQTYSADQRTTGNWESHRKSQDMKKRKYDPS
ERAP1 HTS inh = blocks human ERAP1 aminopeptidase activity. 340,000 tested, 0.15% active. inhibition, % at 10.7 µM. recombinant ERAP1, Leu-AMC fluorescence, 60 min. AID 652197. Q9NZ08;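 active = mean replicate inhibition of at least 30%, or all replicates individually reaching that 30% level; inactive = mean below 30% and not every replicate reaching it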;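 also: 0% = neutral control wells and 100% = L-leucinethiol positive control wells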
S100A4 inh HTS = inhibitors of human S100A4 binding to myosin IIA peptide; P26447; S100A4/TAMRA-MyoIIA peptide fluorescence polarization; inhibition, % at 10.7 µM; 360,000 tested, 0.14% active; AID 652163;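 active = mean inhibition of at least 70% across replicates, with every replicate also reaching that level; inconclusive = mean inhibition reaches 70% but some replicates fall short; inactive = mean inhibition below 70%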
Target sequence (P26447 whole entry, looked up): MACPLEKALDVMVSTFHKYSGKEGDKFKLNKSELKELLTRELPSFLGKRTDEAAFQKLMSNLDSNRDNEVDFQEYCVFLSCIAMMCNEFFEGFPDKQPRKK
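Material: S100A4 monomer (human). Medium: Calcium-containing HEPES buffer, pH 7.2. Probe or stimulus: labelled myosin peptide probe, 5 nM. Compound dosing: one concentration per compound. Timing: polarization read 5 min after assay mix addition, stable 5–60 min. Benchmarks: DMSO as neutral control, TFP as positive control.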
INS-1E GSIS act = GLuc luminescence reporter in INS-1E cells, primary screen for activators of glucose-dependent secretion of insulin | INS-1E GLuc reporter insulin secretion, 2-3 h | activation, % at 16.6 µM | 370,000 tested, 0.61% active | AID 743287;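 active = lowest replicate activation of at least 40%, so every replicate reaches that level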;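 also: 0% = median of neutral control wells and 100% = median of IBMX positive control wells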
AF4-AF9 inh = blocks AF4 peptide binding to human AF9 | AlphaScreen, biotin-AF4 peptide binding to FLAG-AF9 | inhibition, % at 10 µM | 350,000 tested, 0.47% active | AID 651704;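 active = every replicate reaching a set inhibition limit, whatever the replicate mean, cut at about 25% in these data; inconclusive = mean inhibition reaches that limit but some replicates miss it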;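 also: 0% = plate neutral control median and 100% = total signal loss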
* hit, by the source's call; ? = inconclusive; / = no result given; ! = repeats disagree. The list is not random: actives were taken first. Their share in the collection is about 1.5%.

SMILES	RAD52 anneal inh	ERAP1 HTS inh	S100A4 inh HTS	INS-1E GSIS act	AF4-AF9 inh
CCCN(C)C[C@@H]1OCCCC[C@@H](C)Oc2ccc(NC(=O)CCC(F)(F)F)cc2C(=O)N([C@@H](C)CO)C[C@@H]1C	3	-1	-12	-1	0
COc1ccc(CC(=O)OCC(=O)NC2CC2)cc1	-11	0	-4	14	1
O=C(C[C@@H]1CC[C@H]2[C@@H](COC[C@@H](O)CN2C(=O)Nc2ccc(F)cc2)O1)NCCCN1CCOCC1	-2	4	-4	-2	31*
CCN1CCN(S(=O)(=O)c2cccs2)CC1	-10	1	4	3	-66
COc1ccc2c(c1)[N+](C)(C)C(C)(C)C=C2C	-2	45*	-1	-2	5
c1ccc(CN2C[C@@H]3N[C@H](C2)C3c2ccc(-c3ccccc3)cc2)cc1 (stereo not given in full)	30	-3	19	-17	15
CC(C)(C)C1CCc2c(sc(NC(=O)c3cccs3)c2C(N)=O)C1 (stereo not given)	/	/	/	45*	/
COc1ccc2c3c(n(C)c2c1)[C@@H](CO)N(C(=O)Nc1ccccc1F)CC31CN(C)C1	/	/	/	-34	/
CCCN1[C@@H]2c3ccc(-c4ccncc4)c(=O)n3C[C@H]1[C@H](CO)[C@H]2C(=O)NCCc1cn(C)cn1	-16	-2	7	1	-2
C#CCOCCOCCOCCNc1nc(N2CCN(C(=O)[C@H](CCCCN)n3cc(CN)nn3)CC2)nc(N2CCN(C(=O)[C@H](CCCCN)n3cc(CN)nn3)CC2)n1	61*	-6	0	5	57*
C[C@H](CO)N1C[C@H](C)[C@@H](CN(C)Cc2ccc3c(c2)OCO3)Oc2ccc(NC(=O)Nc3cccc4ccccc34)cc2CC1=O	55*	-4	6	0	7
CC(=O)N(Cc1cc2cc(C)c(C)cc2n2nnnc12)CC1COCCO1 (stereo not given)	/	/	/	63*	/
COc1cc2nc(N3CCN(c4cc(C)ccc4C)CC3)nc(N)c2cc1OC	49	1	-3	221*	23
Cc1c(C)c2ccc(O)c(CN3CCN(C)CC3)c2oc1=O	27	31*	4	11	-5
CCNC(=O)C[C@@H]1CC[C@H](NS(=O)(=O)c2ccc(F)cc2)[C@H](CO)O1	4	-5	-33	-7	-1
CN(C)c1ccc(/C=N/NC(=O)c2ccccc2)cc1	0	11	-1	-2	1
C[C@H]1CCCCO[C@@H](CN(C)C(=O)NC2CCCCC2)[C@@H](C)CN([C@@H](C)CO)C(=O)c2cc(NS(=O)(=O)c3ccccc3)ccc2O1	-59	3	-5	-24	0
CS(=O)(=O)N1CCN(c2ccc(NC(=O)c3ccc(-c4ccc(Cl)cc4)o3)cc2)CC1	/	/	/	80*	/
O=C(O)[C@@H]1[C@@H](CO)[C@@H]2Cn3c(ccc(/C=C/c4ccccc4)c3=O)[C@@H]2N1C(=O)C1CCCC1	-31	0	110*	7	-12
CC[C@@H](C)[C@@H]1CN([C@@H](CN2CCC[C@H]2CN2C(N)=NC[C@H]2CC(C)C)C(C)C)C(=N)N1CCCC1CCCC1	21	2	-11	30	8
COc1cccc(-c2ccc3c(c2)[C@@H]2[C@@H](CCN2Cc2ccccc2OC)[C@@H](CO)N3)c1	/	/	/	29	/
COc1ccccc1N(CC(=O)NCC1CCCO1)C(=O)CNS(=O)(=O)c1ccc(Cl)cc1 (stereo not given)	-19	/	-4	42*	-6
Cc1ccnc(NC(=O)CNC(=O)c2ccco2)c1	-9	2	13	45*	-2
Cc1nnc2ccc(N3CCN(c4cccc(C(F)(F)F)c4)CC3)nn12	2	3	13	/	51*
CCS(=O)(=O)c1nc(S(=O)(=O)c2ccc(C)cc2)c(NCCN2CCOCC2)s1	-3	-2	16	8	0
SMILES	RAD52 anneal inh	ERAP1 HTS inh	S100A4 inh HTS	INS-1E GSIS act	AF4-AF9 inh
C[C@H](CO)N1C[C@H](C)[C@@H](CN(C)C(=O)Nc2ccc3c(c2)OCO3)Oc2ccc(NC(=O)Nc3cccc4ccccc34)cc2CC1=O	7	-3	-3	-2	0
CC[C@@H](C)[C@@H]1CN([C@@H](C)CN2CCC[C@H]2CN2C(N)=NC[C@H]2CC(C)C)C(=N)N1CCc1ccc(Cl)c(Cl)c1	37	8	7	35	15
COc1ccc2c3c(n(C)c2c1)[C@H](CO)N(CC1CC1)CC31CN(C(=O)c2ccc(F)cc2)C1	/	/	/	-2	/
Cc1ccc(C(=O)Nc2cccc(C(=O)N/N=C/c3ccc(F)cc3)c2)cc1	-11	0	-1	101*	-2
C[C@H]1CN([C@@H](C)CO)C(=O)c2cccc(NC(=O)Nc3ccc4c(c3)OCO4)c2O[C@@H]1CN(C)Cc1ccc(C(=O)Nc2ccccc2N)cc1	-3	0	0	10	1
C[C@H]1CN(C)C(=O)Cc2cc(N(C)C)ccc2O[C@H]1CN(C)S(C)(=O)=O	/	/	/	0	/
O=C(NC1CCCC1)N1CC(=O)N2[C@@H](CO)[C@H](c3ccc(-c4cccc(F)c4)cc3)[C@@H]2C1	-1	-2	18	-2	3
COc1ccc(C2/C=C\CN(S(=O)(=O)c3cccc4cccnc34)CC(=O)N2Cc2ccc(F)cc2)cc1 (stereo not given)	-14	/	91*	16	-2
OC(CSc1ccccn1)CC(O)c1ccccc1 (stereo not given)	0	-1	4	/	0
Cc1ccc(CN2CCN(Cc3ccc4c(c3)OCCO4)CC2CCO)cc1 (stereo not given)	-14	3	-17	8	-6
COc1cc2c(cc1NC(=O)c1ccc(C)c([N+](=O)[O-])c1)oc1ccccc12	/	/	/	53*	/
C#Cc1ccc([C@@H]2C=C(C(=O)N3CCCCCCC3)O[C@H](OCC)[C@H]2CCCO)cc1	7	2	7	/	0
O=C1SC(c2ccccc2)=C/C1=C\N1CCCCC1	-8	1	-3	-5	30*
CC(=O)N1CCc2c(sc(NC(=O)C3COc4ccccc4O3)c2C(N)=O)C1 (stereo not given)	-45	1	9	-6	1
CCOc1cc(C(=O)O/N=C(\N)c2ccccn2)cc(OCC)c1OCC	0	-2	0	15	-1
O=C(Nc1ccc(Cl)c(Cl)c1)N[C@@H]1CC[C@H](CCNC(=O)c2ccc(F)cc2)O[C@@H]1CO	-51	-1	4	-23	1
COCC(=O)N(C)C[C@@H]1Oc2cc(C#C[C@@H](C)O)ccc2S(=O)(=O)N([C@H](C)CO)C[C@H]1C	9	-4	1	7	-3
